Screening results (PubChem BioAssay)
Arrestin-AP2 inh = inhibitors of beta-arrestin/AP2 binding, primary screen, biochemical, GPCR trafficking, flow cytometry; inhibition, % at 10 µM; 340,000 tested, 0.31% active; beta-arrestin 1 C-terminal peptide binding to AP2 beta2-adaptin appendage (human); AID 504490, 2011; FITC-arrestin peptide / GST-AP2 beads; AP2 beta2 appendage carries R879A mutation;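 active = inhibition above a set limit, near 3 SD of compounds lacking own fluorescence, cut at about 54% in these data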;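 also: plate controls were DMSO wells for no effect and 5 µM unlabelled arrestin peptide for full effect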
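Material – GST-tagged AP2 beta2-adaptin appendage (R879A) on 4 µm glutathione beads · Probe or stimulus – fluorescein-tagged arrestin peptide at 50 nM final · Timing – 12 min plus 1 h, RT · Detection – bead flow cytometry, FITC channel · Read-out basis – inhibition as reduced fluorescein signal on beads, percent · Medium – PBS plus Tween 20 (0.05%) and BSA (0.1%)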
M18AAP inhibitor = PfM18AAP inhibitors, malaria aminopeptidase, primary screen, biochemical, QFRET, recombinant enzyme; 290,000 tested, 1.2% active; H-Glu-NHMec fluorogenic cleavage; inhibition, % at 7.35 µM; M18 aspartyl aminopeptidase (Plasmodium falciparum 3D7); AID 1822, 2009;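 active = inhibition above the campaign mean inhibition over all tested compounds plus 3 SD, cut at about 28% in these data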;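 also: 0% = plate median of test compound wells and 100% = 2 mM ZnCl2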
HTR2A ag = mouse Htr2a agonists via beta-arrestin recruitment, primary screen, cell-based, luminescence; 5-hydroxytryptamine receptor 2A (Mus musculus), P35363; CHO-K1 mHTR2A beta-arrestin complementation; percent of 30 µM serotonin response; activation, % at 7.6 µM; 360,000 tested, 0.66% active; AID 624169, 2012;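 active = activation above a run cutoff, the mean activation of all tested compounds plus 3 SD, cut at about 14% in these data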;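 also: 0% = plate median of compound wells and 100% = 30 µM serotonin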
Target sequence (P35363 whole entry, looked up): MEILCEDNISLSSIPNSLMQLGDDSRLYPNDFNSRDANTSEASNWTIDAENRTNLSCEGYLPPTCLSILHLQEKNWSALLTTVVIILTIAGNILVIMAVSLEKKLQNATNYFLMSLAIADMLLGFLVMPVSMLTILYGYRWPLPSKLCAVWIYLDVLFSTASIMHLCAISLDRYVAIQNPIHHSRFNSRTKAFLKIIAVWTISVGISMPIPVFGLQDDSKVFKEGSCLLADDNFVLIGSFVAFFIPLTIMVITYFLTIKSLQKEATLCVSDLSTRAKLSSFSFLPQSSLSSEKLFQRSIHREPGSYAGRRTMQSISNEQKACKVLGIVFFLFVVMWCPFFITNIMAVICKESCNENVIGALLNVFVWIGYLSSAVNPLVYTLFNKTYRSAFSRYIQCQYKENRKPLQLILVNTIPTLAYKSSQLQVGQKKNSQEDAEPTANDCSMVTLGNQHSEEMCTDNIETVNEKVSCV
Lipid droplet = inhibitors of hepatocyte lipid droplet formation, primary screen, imaging, high-throughput imaging, BODIPY stain | AML12 mouse hepatocytes, oleate lipid droplets | inhibition, % at 6.5 µM | 240,000 tested, 0.4% active | AID 1656, 2009;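 active = lipid droplet intensity inhibited by at least 50%, with more than 500 cells counted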
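Material: mouse AML12 hepatocyte cell line, fixed after treatment; Timing: compound with oleate, overnight; Technique: high-content imaging of BODIPY-stained droplets and DAPI nuclei; Probe or stimulus: oleate, 100 µM final; Dosing: compound at 6.5 µM only.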
sPLA2-III inh = human group III sPLA2 inhibitors, primary screen, biochemical, QFRET, BODIPY PC-A2 liposome substrate; Group 3 secretory phospholipase A2 (Homo sapiens), Q9NZ20; QFRET BODIPY PC-A2 liposome hydrolysis, fluorescence; inhibition, % at 12.2 µM; 370,000 tested, 0.56% active; AID 743126, 2013;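 active = inhibition above mean plus 3 SD of compounds lying within the high and low control bounds, cut at about 19% in these data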;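 also: 0% = median of test compound wells and 100% = no enzyme DMSO wells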
CendR NRP1 mod = modulators of CendR peptide binding to NRP-1, primary screen, biochemical, fluorescence polarization, uHTS; Neuropilin-1 (Homo sapiens), O14786; FAM-RPARPAR peptide binding to NRP-1; inhibition, % at 25 µM; 360,000 tested, 0.85% active; AID 602438, 2012;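 active = inhibition or corrected inhibition above about 18%, plus a signal ratio from 0.5 to 1.5, limit read from the data, passing the limit was not always enough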
Starred values were filed as active, the others as inactive; . = not tested or not shown. An excerpt weighted towards active compounds, which were near 3.3% of everything screened.

SMILES | Arrestin-AP2 inh | M18AAP inhibitor | HTR2A ag | Lipid droplet | sPLA2-III inh | CendR NRP1 mod
C[C@H](NC(=O)c1nc[nH]c1C(=O)NCc1ccc(CNC(=O)OC(C)(C)C)cc1)c1ccccc1 | 1 | . | 0 | . | 17 | 28*
CCOc1ccccc1CN1CCNC(=O)C1CC(=O)NCCC1=CCCCC1 (stereo not drawn) | 12 | -6 | -9 | -4 | -16 | 45*
CCn1c(-c2ccc([N+](=O)[O-])cc2)n[nH]c1=S | 7 | 9 | 2 | . | 12 | 2
Clc1ccc(N=c2ssnc2Cl)cc1 | 4 | 17 | 1 | -2 | 9 | -3
O=c1c(-c2ccco2)nc2ccccc2n1C(c1ccccc1)c1nc2ccccc2[nH]1 (stereo not drawn) | . | . | -2 | . | 0 | -46
O=C(CN1C(=O)c2ccccc2C1=O)Nc1cccc(S(=O)(=O)Nc2ccccc2Cl)c1 | 17 | -14 | 2 | 2 | -22 | 33*
COc1ccc(S(=O)(=O)N2CCN(C)CC2)cn1 | 2 | -3 | 1 | -5 | 5 | 22*
CCCCOc1ccc(S(=O)(=O)N2CCCCCC2)cc1 | 2 | -4 | 0 | -12 | -11 | 9
C[C@H](NC(=O)c1[nH]cnc1C(=O)Nc1ccc(Cl)cc1)c1ccccc1 | 7 | . | -7 | . | -8 | 37*
Cc1[nH]c2ccccc2c1C(=O)CSC(=S)N1CCCCC1 | -7 | 9 | -1 | 8 | -19 | -11
O=C(O)[C@@H]1CCCN(S(=O)(=O)c2cccc3cccnc23)C1 | 14 | . | -3 | . | 4 | 26*
CCN(CC(=O)Nc1c(F)cccc1F)C(=O)c1cc(S(=O)(=O)N(CC)CC)ccc1N1CCCCC1 | 38 | 8 | 0 | -6 | 2 | 11
COc1ccc(NS(=O)(=O)c2ccc(C)c(NC(=O)CN3C(=O)NC4(CCCC4)C3=O)c2)cc1 | -6 | . | 6 | . | -8 | 30*
CCCCn1[nH]c(-c2ccccc2)cc1=O | 28 | 30* | -3 | -2 | 17 | 0
CCC(=O)OCC(=O)N=c1sccn1Cc1ccccc1Cl | -7 | 3 | 4 | -5 | 8 | 26*
CSCCC(NC(=O)c1cccc(C)c1)C(=O)NCc1cccs1 (stereo not drawn) | 30 | . | 6 | . | -3 | 4
O=C(NCc1ccccc1Cl)c1cnn2cccnc12 | -1 | 4 | -5 | -15 | 4 | -11
Nc1c(-c2ccccc2)cnc2ncnn12 | 14 | -15 | -5 | . | 2 | 18
CCOC(=O)C1(C)CCCN(C(=O)c2ccc(OC)c(OC)c2)C1 (stereo not drawn) | . | . | -3 | . | 3 | -14
Cc1sc(NC(=O)c2ccccc2)c(C(=O)NC(C)C)c1C | 5 | 5 | 0 | -1 | -5 | -3
Cc1ccc(F)c(S(=O)(=O)NC(=O)C2(C)CCN2C(=O)C2(c3ccc(Cl)cc3)CCC2)c1 (stereo not drawn) | . | . | -4 | . | -15 | -6
C#CCCN([C@H](C(=O)OC)C(C)C)S(=O)(=O)c1ccccc1Br | . | . | . | . | 3 | .
COc1ccc(NC(=S)Nc2ccc3snnc3c2)cc1 | 3 | 30* | -2 | -3 | 1 | 3
Cc1cccc(OCC(=O)NNC(=O)c2ccc3nc[nH]c3c2)c1 | -15 | . | 1 | . | 1 | 5
Cc1ccc(C(=O)N/C(=C\c2ccccc2)C(=O)NCCCn2ccnc2)cc1 | 1 | -14 | -5 | -10 | -8 | 23*
SMILES | Arrestin-AP2 inh | M18AAP inhibitor | HTR2A ag | Lipid droplet | sPLA2-III inh | CendR NRP1 mod
COCCCNC(=O)C[C@@H]1C[C@@]2(C(=O)OC)CC(C)(C)CC=C2N(Cc2cccc3ccccc23)C1=O | . | . | -2 | . | -22 | 24*
Nc1ccc2c(c1)Cc1cc(N)c(Cl)cc1-2 | 10 | . | 6 | . | 24* | 0
CCOc1cccc(/C=N\NC(=O)c2cnccn2)c1O | . | . | . | . | -4 | .
Cc1ccc2oc(C(=O)N3CCCCCC3)c(C)c2c1 | -31 | 3 | -5 | -16 | -1 | 26*
Cc1ccc(O)c(N/C=C/C(=O)c2ccc(F)cc2)c1 | 19 | 28* | -4 | -13 | -14 | 5
CCN(CC)S(=O)(=O)c1cc(NC(=O)COC(=O)CCC(=O)c2cccs2)ccc1C | 13 | 3 | 0 | -3 | -14 | 26*
CSc1ncccc1C(=O)Nc1cccc(S(=O)(=O)N2CCCCC2)c1 | -5 | . | -2 | . | -10 | -3
CCOC(=O)C1=C(C)N(CCCC(=O)O)C(=O)NC1c1ccc(OC)cc1 (stereo not drawn) | 3 | 7 | 1 | 19 | 13 | 26*
Cn1ccc(C(=O)Nc2sc3c(c2C(N)=O)CCCCC3)n1 | 0 | 38* | 3 | 4 | 5 | -11
COc1cccc2cc(-c3nc(-c4cccs4)cs3)c(=O)oc12 | 99* | 1 | 0 | . | 1 | 47*
COc1ccccc1-n1c(SCC(=O)N2CCCC2)nnc1-c1ccccc1 | -7 | 3 | -8 | -6 | 1 | 21*
COC(=O)c1cc2c(c3c4cc(OC)ccc4n(S(=O)(=O)c4ccc(F)cc4)c13)C(=O)N(C)C2 | . | . | . | . | 4 | .
Cc1ccc(Oc2nnc(-c3ccc(C)cc3)c3ccccc23)cc1 | -1 | -6 | 0 | -1 | -2 | 29*
Cc1cc(O)cc(=O)n1-c1cccc(C(F)(F)F)c1 | . | . | . | . | 9 | .
CC(=O)Nc1cccc(-c2csc(C(C)(O)c3ccc(F)c(F)c3)n2)c1 (stereo not drawn) | . | . | -2 | . | -14 | 0
O=[N+]([O-])c1ccc(CN2CCN(c3ccccc3)CC2)o1 | 15 | 5 | 3 | -2 | 7 | 28*
O=c1ccn([C@@H]2O[C@H](CNCc3ccccc3OCc3ccc(Cl)cc3Cl)[C@@H](O)[C@H]2O)c(=O)[nH]1 | . | . | -5 | . | -1 | 0
CCn1cc(C(=O)NCCc2ccc(Cl)cc2)c(=O)c2cc(S(=O)(=O)N(C)C)ccc21 | 4 | 2 | 2 | 0 | -1 | -1
Cc1c(Cl)cccc1-n1c(-c2cccnc2)n[nH]c1=S | 0 | 31* | -2 | . | 7 | 2
